Series [1] concerns Mus musculus. The experiment in a line: In vivo receptor occupancy at JAK1 in Balb/c mouse lungs at 10 to 100 ug, it measured after 4 hrs. Type of series: functional, organism-based. The method, boiled down:
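JAK1 target occupancy in mouse lung measured over time after i.t. administration of 10 μg or 100 μg.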

For series [2], the system named is Salmonella typhimurium. The experiment in a line: Genotoxicity in Salmonella typhimurium by Ames test. Type of series: toxicity. The note with it: salmonella enterica subsp. enterica serovar typhimurium.
In series [3] the test system is Canis familiaris. Kind of series: Toxicity in iv dosed dog for 7 days. The class given is organism-based, Canis lupus familiaris. Particulars: in vivo, 168 h. The method, boiled down:
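Exploratory 7-day intravenous toxicology studies in rat and dog; margins expressed over total plasma AUC relative to projected exposure at a 200 μg human lung dose.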

A short description of series [4]: Volume of distribution at steady state in dog at 0.1 mg/kg, iv administered as 30 mins infusion. Type of series: ADME, organism-based, Canis lupus familiaris. Particulars: in vivo, read-out: Vdss.
Series [5] deals with Mus musculus. Kind of series: Effect on nerve activation in mouse up to 2 mg inhalation administered as micelle vehicle to delta fiber sensory nerve preparation. The note with it: in vivo, inhaled_or_intranasal. The gist of the method: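 Mouse A delta fiber sensory nerve preparation given up to 2 mg in 400 μL of micelle vehicle; nerve activation recorded.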
Series [6] deals with 5-hydroxytryptamine receptor 7 (Homo sapiens) (UniProt P34969). The experiment in a line: Antagonist activity at recombinant human 5-HT7 receptor expressed in CHO cells assessed as inhibition of serotonin-induced cAMP accumulation at 10 uM after 30 mins by HTRF method relative to control. Type of series: functional, cell-based.
Series [7] can be described thus: Oral bioavailability in rat at 1 mg/kg. Particulars: in vivo. Type of series: ADME, organism-based.
The species named for series [8] is Rattus norvegicus. Kind of series: Displacement of [3H]batrachotoxinin from rat cerebral cortex sodium channel site-2 at 10 uM after 60 mins by scintillation counting method relative to control. The method, boiled down: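 Single-point screen at 10 μM within a broad panel of radioligand binding and enzyme inhibition assays covering receptors, transporters, enzymes and ion channels.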

Series [9] has as its target JAK2/JAK1 (Homo sapiens) (UniProt P23458+O60674).
The target of series [10] is T1, Tyrosine-protein kinase JAK2 (Homo sapiens, UniProt O60674).
Series [11] can be described thus: Terminal half life in dog at 0.1 mg/kg, iv administered as 30 mins infusion. Type of series: ADME, organism-based, Canis lupus familiaris. Particulars: in vivo, read-out: beta t1/2 (converted).
A short description of series [12]: Chemical stability in lactose using micronized sample up to 4 weeks. The class given is physicochemical. Particulars: 672 h. The gist of the method:
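Jet-milled (micronized, ~2 μm) material blended with lactose and monitored for chemical and physical stability for up to 4 weeks.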

Series [13] is described as follows: Thermodynamic solubility of the compound in pH 7.4 water buffer using crystalline solid sample. The class given is physicochemical. The note with it: read-out: Therm_solubility. The method, boiled down: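 Thermodynamic solubility measured from crystalline solid in water buffered at pH 7.4.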
Series [14] can be described thus: Chemical stability in pH 8 solution at 40 degC after 1 to 2 days. The note with it: buffer. Type of series: physicochemical. The method, boiled down: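 Hydrolytic stability followed over 1–2 days at pH 8.0 and 40 °C; percent degradation recorded.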
The test system of series [15] is Mus musculus. Kind of series: In vivo inhibition of JAK1/JAK2 in Balb/c mouse assessed as inhibition of IL-6 induced STAT3 phosphorylation in lungs at 10 ug, it pretreated for 15 mins followed by IL-6 stimulation measured after 30 mins by ELISA relative to control. Type of series: functional. The method, boiled down:
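Intratracheal dosing in mouse, then IL-6 given i.t.; phosphorylated STAT3 quantified in lung. Percent inhibition ± 95% CI from the difference in geometric means between vehicle/IL-6 and vehicle/saline groups; N = 6.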

Series [16] deals with T2, Tyrosine-protein kinase JAK3 (Homo sapiens, UniProt P52333).
T2 sequence (P52333 whole entry): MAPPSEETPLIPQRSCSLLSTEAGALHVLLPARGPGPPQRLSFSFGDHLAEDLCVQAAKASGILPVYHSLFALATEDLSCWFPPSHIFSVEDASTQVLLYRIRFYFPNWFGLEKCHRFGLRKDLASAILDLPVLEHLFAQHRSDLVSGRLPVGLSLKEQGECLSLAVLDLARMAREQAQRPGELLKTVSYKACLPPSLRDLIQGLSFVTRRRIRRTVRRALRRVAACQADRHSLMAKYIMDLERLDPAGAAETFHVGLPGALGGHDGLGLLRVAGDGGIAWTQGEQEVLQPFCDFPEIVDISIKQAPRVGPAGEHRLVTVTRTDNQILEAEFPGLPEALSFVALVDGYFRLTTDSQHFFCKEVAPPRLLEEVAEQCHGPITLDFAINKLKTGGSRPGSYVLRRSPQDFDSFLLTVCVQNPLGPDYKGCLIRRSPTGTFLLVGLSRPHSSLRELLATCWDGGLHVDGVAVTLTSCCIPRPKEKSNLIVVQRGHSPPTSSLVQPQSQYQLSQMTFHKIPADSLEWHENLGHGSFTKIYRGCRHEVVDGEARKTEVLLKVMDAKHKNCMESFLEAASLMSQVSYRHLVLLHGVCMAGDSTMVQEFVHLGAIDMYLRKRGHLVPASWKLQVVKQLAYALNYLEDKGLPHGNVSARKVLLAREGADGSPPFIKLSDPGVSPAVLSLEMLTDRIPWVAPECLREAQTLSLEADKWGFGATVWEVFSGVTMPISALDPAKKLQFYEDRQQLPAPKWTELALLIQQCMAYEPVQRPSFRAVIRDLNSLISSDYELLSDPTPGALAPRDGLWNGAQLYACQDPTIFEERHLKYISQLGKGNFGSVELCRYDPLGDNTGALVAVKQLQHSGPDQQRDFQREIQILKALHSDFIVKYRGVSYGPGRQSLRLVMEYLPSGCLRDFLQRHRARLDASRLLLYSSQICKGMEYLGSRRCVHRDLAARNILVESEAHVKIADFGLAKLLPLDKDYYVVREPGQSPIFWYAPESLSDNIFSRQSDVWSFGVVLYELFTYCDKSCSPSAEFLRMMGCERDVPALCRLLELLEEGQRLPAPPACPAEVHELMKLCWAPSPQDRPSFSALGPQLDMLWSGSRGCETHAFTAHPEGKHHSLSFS
The experiment in a line: Inhibition of GST tagged human recombinant JAK3 catalytic domain expressed in baculovirus using peptide substrate preincubated for 60 mins followed by substrate addition and measured after 60 mins by microfluidic assay. The gist of the method:
(§1)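 Caliper microfluidic assay of peptide-substrate phosphorylation by the relevant JAK enzyme, run at 1 mM ATP; IC50 values are geometric means of at least three determinations.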

Series [17] is described as follows: Terminal half life in iv dosed rat at 0.5 mg/kg. The class given is ADME, organism-based. The note with it: in vivo, read-out: beta t1/2 (converted).
Series [18] in a line: Lipophilicity, logD of the compound by shake flask method. The class given is physicochemical. Particulars: octanol/water. The method, boiled down: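 log D measured by the shake flask method.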
The test system of series [19] is Canis familiaris. The experiment in a line: Intrinsic clearance in dog at 0.1 mg/kg, iv administered as 30 mins infusion. Particulars: in vivo, 0.5 h. Type of series: ADME, organism-based, Canis lupus familiaris.
Series [20] relates to Rattus norvegicus. Kind of series: Unbound clearance in rat at 0.5 mg/kg, iv. Type of series: ADME, organism-based. The note with it: in vivo.
Series [21] is described as follows: Chemical stability in pH 8 solution at 40 degC up to 6 weeks. Type of series: physicochemical. The note with it: buffer, pH 8, 1008 h.
In series [22] the target is T1, Tyrosine-protein kinase JAK2. The experiment in a line: Inhibition of GST tagged human recombinant JAK2 catalytic domain expressed in baculovirus using peptide substrate preincubated for 60 mins followed by substrate addition and measured after 60 mins by microfluidic assay. The method, boiled down:
as §1

Series [23] deals with Rattus norvegicus. Kind of series: Intrinsic clearance in rat at 0.5 mg/kg, iv. The note with it: in vivo. The class given is ADME, organism-based.

≈ marks a conversion by molar mass, not a printed value. Calls of active or inactive are those of the source. The rule behind the calls is not given here.

T1 sequence (O60674 whole entry, the tested form may be a part): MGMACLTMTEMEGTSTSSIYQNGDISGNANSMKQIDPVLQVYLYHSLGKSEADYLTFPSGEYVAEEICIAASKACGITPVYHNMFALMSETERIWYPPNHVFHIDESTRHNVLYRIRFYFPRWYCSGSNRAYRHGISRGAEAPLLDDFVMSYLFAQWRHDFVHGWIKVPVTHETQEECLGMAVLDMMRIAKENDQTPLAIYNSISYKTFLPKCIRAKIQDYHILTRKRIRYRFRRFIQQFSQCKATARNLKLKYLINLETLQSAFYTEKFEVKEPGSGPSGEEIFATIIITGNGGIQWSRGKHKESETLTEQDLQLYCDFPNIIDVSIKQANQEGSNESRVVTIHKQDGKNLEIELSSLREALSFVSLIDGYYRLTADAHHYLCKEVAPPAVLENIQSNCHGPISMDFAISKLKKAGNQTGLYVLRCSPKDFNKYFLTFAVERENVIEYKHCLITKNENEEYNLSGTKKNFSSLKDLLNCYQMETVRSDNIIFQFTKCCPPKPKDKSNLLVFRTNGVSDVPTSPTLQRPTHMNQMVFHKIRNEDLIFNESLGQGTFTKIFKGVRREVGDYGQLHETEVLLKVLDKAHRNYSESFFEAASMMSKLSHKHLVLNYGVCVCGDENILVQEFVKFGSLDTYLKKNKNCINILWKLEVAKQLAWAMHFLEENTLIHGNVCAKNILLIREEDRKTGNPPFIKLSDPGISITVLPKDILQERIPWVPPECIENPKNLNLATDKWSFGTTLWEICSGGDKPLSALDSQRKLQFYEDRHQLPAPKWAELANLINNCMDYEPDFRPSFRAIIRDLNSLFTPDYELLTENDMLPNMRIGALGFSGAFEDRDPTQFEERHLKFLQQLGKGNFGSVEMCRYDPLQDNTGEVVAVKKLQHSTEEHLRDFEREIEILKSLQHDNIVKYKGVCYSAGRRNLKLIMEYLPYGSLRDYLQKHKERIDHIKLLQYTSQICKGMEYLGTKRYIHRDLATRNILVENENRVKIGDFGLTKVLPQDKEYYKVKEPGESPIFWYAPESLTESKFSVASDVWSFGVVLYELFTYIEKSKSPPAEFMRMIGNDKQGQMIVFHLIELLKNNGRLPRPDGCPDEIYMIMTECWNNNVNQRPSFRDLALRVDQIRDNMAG
5-hydroxytryptamine receptor 7 (Homo sapiens), sequence (P34969 whole entry): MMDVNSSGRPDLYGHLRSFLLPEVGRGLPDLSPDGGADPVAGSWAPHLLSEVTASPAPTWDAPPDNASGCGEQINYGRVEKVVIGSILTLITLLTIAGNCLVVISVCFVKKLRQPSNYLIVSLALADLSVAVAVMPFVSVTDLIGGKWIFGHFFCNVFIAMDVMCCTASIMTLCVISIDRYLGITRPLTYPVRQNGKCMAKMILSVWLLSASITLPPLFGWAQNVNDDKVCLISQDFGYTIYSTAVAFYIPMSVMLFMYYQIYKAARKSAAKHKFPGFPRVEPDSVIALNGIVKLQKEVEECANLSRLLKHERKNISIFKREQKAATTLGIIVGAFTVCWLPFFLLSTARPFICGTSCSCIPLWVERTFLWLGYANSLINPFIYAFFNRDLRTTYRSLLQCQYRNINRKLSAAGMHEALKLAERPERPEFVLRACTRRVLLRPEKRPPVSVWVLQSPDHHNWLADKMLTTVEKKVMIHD

Regarding `CCc1cc(O)c(F)cc1-c1ccc2c(-c3nc4c([nH]3)CCN(C(=O)c3cnc(N5CCCCC5)cn3)C4)n[nH]c2c1`, the result in series [1] was Active. The Activity entry in series [2], in [3] and in series [5] was “Non-Toxic” throughout. In addition, the Vd in series [4] turned out to be 1 L/kg. Moreover, the inhibition in [6] and in series [8] was > 50% in each case. The bioavailability in [7] was < 5%. Also, the fIC50 in series [9] is 2.1 nM; in series [10], 5.2 nM. The half-life in series [11] is 2 h; in [17] it was 2.1 h. Moreover, the Stability entry in series [12], in [14] and in series [21] was “Stable” throughout. In addition, the solubility thermodynamic in series [13] is 0.5 µM (≈ 0.283 µg/mL). Moreover, the “inhibition (INH)” value in series [15] came out at 100%. In addition, the IC50 is 59.9 nM in series [16] and 23.1 nM in [22]. This molecule also came in with a log distribution coefficient (logD) in [18] of 3.9. The CL worked out at 18 mL/min/kg in series [19] and 48 mL/min/kg in [23]. Also, the CL free in series [20] is > 48000 mL/min/kg.
